Measurements published in ChEMBL document CHEMBL1127499, “S-glucosylated hydantoins as new antiviral agents” (1994).
pEC50: −log10 of the molar value.

Key:
Type in all cases: functional
Vero [1] = assay: Cytotoxic dose of compound required to reduce the viability of normal uninfected vero cells by 50%.; details: Chlorocebus sabaeus, read-out: CD50 (the source's name)
Outline: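 Uninfected Vero cells were grown with compound, and cytotoxicity was read as concentration-dependent inhibition of cell proliferation relative to control cultures. CD50 is the dose reducing viability by 50%, mean of three independent determinations.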

Vero [2] = assay: Antiviral activity against HSV-2 (Herpes simplex virus) in vero cells; details: Chlorocebus sabaeus, read-out: ED50 (the source's name)
Outline: (§1)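 Vero target cells infected with HSV-1 McIntyre or HSV-2 MS for 2.5 h, washed, then mixed 1:50 with uninfected Vero cells preincubated 2.5 h with compound. Virus antigen in culture medium measured by HSV-1/HSV-2 antigen ELISA. ED50 is the dose giving 50% protection, mean of three independent determinations.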

[3] = Selectivity index against HSV-1 was determined as CD50/ED50 ratio
Outline: (§2)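 CD50 (50% reduction of proliferation of uninfected Vero cells) divided by ED50 (50% protection against HSV-1 or HSV-2 in Vero cells, antigen ELISA after 5 days). Each is the mean of three independent determinations.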

[4] = Selectivity index against HSV-2 was determined as CD50/ED50 ratio; outline: as §2
Vero [5] = assay: Antiviral activity against HSV-1 (Herpes simplex virus) in vero cells; details: Chlorocebus sabaeus, read-out: ED50 (the source's name); outline: as §1

SMILES | CC50 (Vero [1]) | pEC50 (Vero [2]) | Selectivity index [3] | Selectivity index [4] | pEC50 (Vero [5])
Nc1nc2c(ncn2COCCO)c(=O)[nH]1 [ACYCLOVIR] | > 50 µM | 6.30 | > 100 | > 100 | 6.30
CC(=O)OCC1OC(SC2=N/C(=C\c3cccs3)C(=O)N2c2ccc(Cl)cc2)C(OC(C)=O)C(OC(C)=O)C1OC(C)=O (stereo not drawn) | 20 µM | 6.00 | 33 | 20 | 6.22
CC(=O)OCC1OC(SC2=NC(=C(C)C)C(=O)N2c2ccccc2)C(OC(C)=O)C(OC(C)=O)C1OC(C)=O (stereo not drawn) | > 200 µM | 4.00 | > 1.6 | > 2 | 3.92
CC(=O)OCC1OC(SC2=N/C(=C\c3cccs3)C(=O)N2c2ccccc2)C(OC(C)=O)C(OC(C)=O)C1OC(C)=O (stereo not drawn) | 24 µM | 6.15 | 60 | 34 | 6.40
CC(=O)OCC1OC(SC2=N/C(=C\c3ccccc3)C(=O)N2c2ccccc2)C(OC(C)=O)C(OC(C)=O)C1OC(C)=O (stereo not drawn) | > 100 µM | 4.00 | – | – | < 4.00
CCOC(=O)c1ccc(N2C(=O)/C(=C/c3cccs3)N=C2SC2OC(COC(C)=O)C(OC(C)=O)C(OC(C)=O)C2OC(C)=O)cc1 (stereo not drawn) | 46 µM | 4.34 | 1.4 | 1 | 4.49
CC(=O)OCC1OC(Sc2nc(/C=C3\C=Nc4ccccc43)c(O)n2-c2ccccc2)C(OC(C)=O)C(OC(C)=O)C1OC(C)=O (stereo not drawn) | > 100 µM | 4.40 | > 2.2 | > 2.5 | 4.34
COc1ccc(N2C(=O)/C(=C/c3cccs3)N=C2SC2OC(COC(C)=O)C(OC(C)=O)C(OC(C)=O)C2OC(C)=O)cc1 (stereo not drawn) | 35 µM | 4.57 | 1.3 | 1.3 | 4.57
O=c1[nH]c(=O)n([C@H]2C[C@H](O)[C@@H](CO)O2)cc1/C=C/Br [BRIVUDINE] | > 100 µM | 5.17 | > 333 | > 15 | 6.52
CC(=O)OCC1OC(SC2=N/C(=C\c3cccs3)C(=O)N2c2cccc(C)c2)C(OC(C)=O)C(OC(C)=O)C1OC(C)=O (stereo not drawn) | 25 µM | 4.72 | 2.5 | 1.3 | 5.00
